Measured values published in ChEMBL document CHEMBL1158748, “Microbial hydroxylation of bufalin by Cunninghamella blakesleana and Mucor spinosus” (J Nat Prod, 2005).

Experiments:
Format in all cases: functional, cell-based
HeLa = experiment: Cytotoxicity against human HeLa cells after 72 hrs by MTT assay
Outline: (§1)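 Cells kept in RPMI 1640 with 10% (v/v) FBS and plated in 96-well plates. Test compounds added at dilutions of 10^-3-10² µmol/L, then incubated 72 h at 37 °C under 5% CO₂. Survival read by MTT. IC50 taken as the concentration (µmol/L) giving 50% inhibition of cell growth.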

Bel-7402 = experiment: Cytotoxicity against human Bel7402 cells after 72 hrs by MTT assay; conditions: Bel-7402, 72 h; outline: as §1
BGC-823 = experiment: Cytotoxicity against human BGC823 cells after 72 hrs by MTT assay; conditions: BGC-823, 72 h; outline: as §1

Structure (SMILES)	IC50 (HeLa) [nM]	IC50 (Bel-7402) [nM]	IC50 (BGC-823) [nM]
C[C@]12CC[C@H](O)C[C@H]1CC[C@@H]1[C@@H]2C[C@H](O)[C@]2(C)[C@@H](c3ccc(=O)oc3)CC[C@]12O	60	410	420
C[C@]12CC[C@H](O)C[C@H]1C[C@H](O)[C@@H]1[C@@H]2C[C@H](O)[C@]2(C)[C@@H](c3ccc(=O)oc3)CC[C@]12O	60	2900	5300
C[C@]12CC[C@H](O)C[C@@]1(O)C[C@H](O)[C@@H]1[C@@H]2CC[C@]2(C)[C@@H](c3ccc(=O)oc3)CC[C@]12O	22	–	–
C[C@]12CC[C@H](O)C[C@H]1CC[C@@H]1[C@@H]2C[C@@H](O)[C@]2(C)[C@@H](c3ccc(=O)oc3)CC[C@]12O	7.6	26	31
C[C@]12CC[C@H](O)C[C@H]1CC[C@@H]1[C@@H]2CC[C@]2(C)[C@@H](c3ccc(=O)oc3)CC[C@]12O [BUFALIN]	28	7	45
